Four compounds from ChEMBL document CHEMBL1806492, “Generation of 'Unnatural Natural Product' library and identification of a small molecule inhibitor of XIAP” (Bioorg Med Chem, 2011) can be followed below.

The test system of assay [1] is HeLa. Description: Induction of sensitization of human HeLa cells to camptothecin-induced apoptosis assessed as induction DNA fragmentation at 160 nM after 24 hrs by propidium iodide-staining based FACS assay. It counts as functional, cell-based. A digest of the protocol: (§1)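 HeLa cells seeded at 1×10^5 cells/well and cultured overnight, then exposed to various concentrations of test compounds for 24 h. Nuclei stained with propidium iodide. Cell death measured by flow cytometry as DNA fragmentation, read as the sub-G1 population.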
On the technique in general: Flow cytometry measures light scatter and fluorescence of single cells or particles in a stream.

In assay [2] the test system is HeLa. Briefly: Induction of sensitization of human HeLa cells to staurosporine-induced apoptosis assessed as induction DNA fragmentation at 160 nM after 24 hrs by propidium iodide-staining based FACS assay. The class given is functional, cell-based. A digest of the protocol:
as §1

Assay [3] has as its target E3 ubiquitin-protein ligase XIAP (Homo sapiens) (UniProt P98170). Briefly: Inhibition of human recombinant GST tagged XIAP expressed in Escherichia coli assessed as restoration of XIAP-mediated suppression of caspase-3 activity after 1 hrs using fluorogenic tetrapeptide Ac-DEVD-AFC substrate by caspase de-repression assay.
In the next assay the target is T1, Caspase-3 (Homo sapiens) (UniProt P42574).
T1 sequence (whole entry): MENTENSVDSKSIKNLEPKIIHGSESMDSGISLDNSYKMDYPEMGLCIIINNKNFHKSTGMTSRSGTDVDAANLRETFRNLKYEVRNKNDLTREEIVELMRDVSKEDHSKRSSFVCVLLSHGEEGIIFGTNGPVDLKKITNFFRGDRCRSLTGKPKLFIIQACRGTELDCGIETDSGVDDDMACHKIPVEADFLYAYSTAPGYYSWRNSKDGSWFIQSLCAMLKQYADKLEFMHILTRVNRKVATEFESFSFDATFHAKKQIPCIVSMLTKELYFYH
Briefly: Effect on human caspase-3 activity at 10 uM in the absence of XIAP after 1 hrs using fluorogenic tetrapeptide Ac-DEVD-AFC as substrate.

The target of assay [4] is E3 ubiquitin-protein ligase XIAP (Homo sapiens) (UniProt P98170). Briefly: Inhibition of human GST-tagged XIAP binding to active human caspase-3 at 3 uM after 1 hrs by GST pull-down assay.
Sequence of E3 ubiquitin-protein ligase XIAP (Homo sapiens) (P98170 whole entry, the tested form may be a part): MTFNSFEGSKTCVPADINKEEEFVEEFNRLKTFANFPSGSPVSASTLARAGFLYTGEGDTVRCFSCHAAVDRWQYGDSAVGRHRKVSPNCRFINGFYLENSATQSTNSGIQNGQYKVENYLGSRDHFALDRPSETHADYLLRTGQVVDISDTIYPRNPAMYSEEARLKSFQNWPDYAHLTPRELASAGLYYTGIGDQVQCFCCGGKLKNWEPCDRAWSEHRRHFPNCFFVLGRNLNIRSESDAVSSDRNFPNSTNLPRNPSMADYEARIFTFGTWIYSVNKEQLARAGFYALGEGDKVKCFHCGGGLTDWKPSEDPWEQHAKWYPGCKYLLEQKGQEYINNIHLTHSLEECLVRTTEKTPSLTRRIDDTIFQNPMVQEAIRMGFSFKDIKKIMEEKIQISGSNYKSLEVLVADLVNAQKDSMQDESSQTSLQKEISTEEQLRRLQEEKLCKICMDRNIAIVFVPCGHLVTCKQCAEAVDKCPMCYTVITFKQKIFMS
Assay [5] relates to HeLa. Description: Induction of sensitization of human HeLa cells to camptothecin-induced apoptosis assessed as induction DNA fragmentation at 10 uM after 24 hrs by propidium iodide-staining based FACS assay. The class given is functional, cell-based. In outline: as §1
The subject of assay [6] is HeLa. Description: Induction of sensitization of human HeLa cells to staurosporine-induced apoptosis assessed as induction DNA fragmentation at 10 uM after 24 hrs by propidium iodide-staining based FACS assay. It counts as functional, cell-based. In outline:
as §1

Assay [7] relates to HeLa. Description: Suppression of camptothecin-induced apoptosis in human HeLa cells assessed as reduction in DNA fragmentation at 100 uM after 24 hrs by propidium iodide-staining based FACS assay. It counts as functional, cell-based. In outline: (§2)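 HeLa cells seeded at 1×10^5 cells/well, cultured overnight, treated with test compounds at various concentrations for 24 h. Nuclei stained with propidium iodide; cell death scored by flow cytometry as the sub-G1 (fragmented DNA) population.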

Assay [8] has as its system HeLa. Briefly: Suppression of staurosporine-induced apoptosis in human HeLa cells assessed as reduction in DNA fragmentation at 100 uM after 24 hrs by propidium iodide-staining based FACS assay. It counts as functional, cell-based. A digest of the protocol: as §2
The target in assay [9] is Protein kinase C alpha type (Homo sapiens, UniProt P17252). Description: Inhibition of [3H]PDBu binding to PKCalpha-C1A domain peptide.
For assay [10], the target named is Protein kinase C beta type (Homo sapiens, UniProt P05771). Briefly: Inhibition of [3H]PDBu binding to PKCbeta-C1A domain peptide.
Sequence of Protein kinase C beta type (P05771 whole entry, the tested form may be a part): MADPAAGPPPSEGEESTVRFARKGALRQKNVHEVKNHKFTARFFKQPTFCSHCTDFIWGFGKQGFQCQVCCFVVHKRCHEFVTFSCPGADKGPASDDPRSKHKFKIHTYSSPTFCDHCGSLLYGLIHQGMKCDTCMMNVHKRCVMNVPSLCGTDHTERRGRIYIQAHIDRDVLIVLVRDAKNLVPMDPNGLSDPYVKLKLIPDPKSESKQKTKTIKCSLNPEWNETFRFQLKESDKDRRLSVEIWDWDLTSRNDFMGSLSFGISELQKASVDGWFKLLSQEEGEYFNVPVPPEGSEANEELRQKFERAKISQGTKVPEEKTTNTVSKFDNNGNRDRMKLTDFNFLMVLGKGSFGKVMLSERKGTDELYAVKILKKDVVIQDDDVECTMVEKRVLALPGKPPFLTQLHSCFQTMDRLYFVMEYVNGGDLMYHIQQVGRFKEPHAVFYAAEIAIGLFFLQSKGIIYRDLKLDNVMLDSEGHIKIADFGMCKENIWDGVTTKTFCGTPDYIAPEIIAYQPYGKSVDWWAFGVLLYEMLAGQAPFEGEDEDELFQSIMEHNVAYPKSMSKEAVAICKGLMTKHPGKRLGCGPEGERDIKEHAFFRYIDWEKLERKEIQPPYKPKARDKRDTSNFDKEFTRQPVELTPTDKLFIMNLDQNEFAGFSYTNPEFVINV
For assay [11], the target named is Protein kinase C gamma type (Homo sapiens, UniProt P05129). Briefly: Inhibition of [3H]PDBu binding to PKCgamma-C1A domain peptide.
Assay [12] addresses Protein kinase C delta type (Homo sapiens, UniProt Q05655). Description: Inhibition of [3H]PDBu binding to PKCdelta-C1B domain peptide.
For assay [13], the target named is T2, Protein kinase C epsilon type (Homo sapiens, UniProt Q02156).
T2 sequence (Q02156 whole entry): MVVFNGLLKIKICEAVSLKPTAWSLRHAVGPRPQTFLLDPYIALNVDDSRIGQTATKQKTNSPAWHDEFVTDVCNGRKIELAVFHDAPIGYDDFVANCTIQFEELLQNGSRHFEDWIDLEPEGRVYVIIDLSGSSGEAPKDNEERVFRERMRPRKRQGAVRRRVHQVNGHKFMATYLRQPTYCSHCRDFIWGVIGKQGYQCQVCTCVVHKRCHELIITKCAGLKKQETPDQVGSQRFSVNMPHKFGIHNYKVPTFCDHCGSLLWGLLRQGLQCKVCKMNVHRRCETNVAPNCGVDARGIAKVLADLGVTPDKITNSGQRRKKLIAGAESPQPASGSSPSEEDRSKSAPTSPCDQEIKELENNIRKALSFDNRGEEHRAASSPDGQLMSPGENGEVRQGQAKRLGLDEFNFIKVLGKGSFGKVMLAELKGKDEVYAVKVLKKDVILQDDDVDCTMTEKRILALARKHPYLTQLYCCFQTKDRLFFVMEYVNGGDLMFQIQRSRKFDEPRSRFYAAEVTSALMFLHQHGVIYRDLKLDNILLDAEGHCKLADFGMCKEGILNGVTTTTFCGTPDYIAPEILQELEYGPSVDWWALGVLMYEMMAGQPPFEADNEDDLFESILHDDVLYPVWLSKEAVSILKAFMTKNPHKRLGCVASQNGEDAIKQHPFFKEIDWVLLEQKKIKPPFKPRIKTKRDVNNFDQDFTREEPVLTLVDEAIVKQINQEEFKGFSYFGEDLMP
Briefly: Inhibition of [3H]PDBu binding to PKCepsilon-C1B domain peptide.

The target in assay [14] is Protein kinase C eta type (Homo sapiens, UniProt P24723). Description: Inhibition of [3H]PDBu binding to PKCeta-C1B domain peptide.
Sequence of Protein kinase C eta type (P24723 whole entry, the tested form may be a part): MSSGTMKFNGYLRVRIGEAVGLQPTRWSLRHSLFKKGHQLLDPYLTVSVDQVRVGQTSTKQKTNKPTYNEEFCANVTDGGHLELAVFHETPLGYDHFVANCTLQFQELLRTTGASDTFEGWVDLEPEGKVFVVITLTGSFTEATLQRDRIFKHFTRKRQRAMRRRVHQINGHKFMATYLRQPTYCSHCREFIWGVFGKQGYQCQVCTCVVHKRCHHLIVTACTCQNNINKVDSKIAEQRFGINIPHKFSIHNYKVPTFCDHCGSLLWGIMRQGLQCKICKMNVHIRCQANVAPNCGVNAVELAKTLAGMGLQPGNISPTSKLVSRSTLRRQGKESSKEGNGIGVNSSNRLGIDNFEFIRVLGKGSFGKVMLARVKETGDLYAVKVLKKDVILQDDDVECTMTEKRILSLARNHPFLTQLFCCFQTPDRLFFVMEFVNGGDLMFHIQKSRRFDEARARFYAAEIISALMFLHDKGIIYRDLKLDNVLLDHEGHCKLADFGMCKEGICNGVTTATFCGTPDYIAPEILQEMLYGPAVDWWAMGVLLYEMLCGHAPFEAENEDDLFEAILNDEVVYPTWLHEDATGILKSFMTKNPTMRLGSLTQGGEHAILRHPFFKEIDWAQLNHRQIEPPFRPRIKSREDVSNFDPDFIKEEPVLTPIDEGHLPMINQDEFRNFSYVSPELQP
The subject of assay [15] is HeLa. Description: Induction of sensitization of human HeLa cells to camptothecin-induced apoptosis at 10 uM after 48 hrs by trypan blue dye exclusion assay. It counts as functional, cell-based. A digest of the protocol: (§3)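 HeLa cells seeded at 2×10^4 cells/well, cultured overnight, then exposed to test compounds at various concentrations for 48 h. Viable cells counted by trypan blue dye exclusion.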

For assay [16], the system named is HeLa. Description: Induction of sensitization of human HeLa cells to staurosporine-induced apoptosis at 10 uM after 48 hrs by trypan blue dye exclusion assay. It counts as functional, cell-based. In outline:
as §3

Calls of active or inactive are those of the source. No cut-off for these calls is given here. Residues, ends and D or L forms follow the SMILES beside them. *: point of attachment. Cbz = O=C(OCc1ccccc1)*; CH2F = FC*

Sequence of Protein kinase C delta type (Q05655 whole entry, the tested form may be a part): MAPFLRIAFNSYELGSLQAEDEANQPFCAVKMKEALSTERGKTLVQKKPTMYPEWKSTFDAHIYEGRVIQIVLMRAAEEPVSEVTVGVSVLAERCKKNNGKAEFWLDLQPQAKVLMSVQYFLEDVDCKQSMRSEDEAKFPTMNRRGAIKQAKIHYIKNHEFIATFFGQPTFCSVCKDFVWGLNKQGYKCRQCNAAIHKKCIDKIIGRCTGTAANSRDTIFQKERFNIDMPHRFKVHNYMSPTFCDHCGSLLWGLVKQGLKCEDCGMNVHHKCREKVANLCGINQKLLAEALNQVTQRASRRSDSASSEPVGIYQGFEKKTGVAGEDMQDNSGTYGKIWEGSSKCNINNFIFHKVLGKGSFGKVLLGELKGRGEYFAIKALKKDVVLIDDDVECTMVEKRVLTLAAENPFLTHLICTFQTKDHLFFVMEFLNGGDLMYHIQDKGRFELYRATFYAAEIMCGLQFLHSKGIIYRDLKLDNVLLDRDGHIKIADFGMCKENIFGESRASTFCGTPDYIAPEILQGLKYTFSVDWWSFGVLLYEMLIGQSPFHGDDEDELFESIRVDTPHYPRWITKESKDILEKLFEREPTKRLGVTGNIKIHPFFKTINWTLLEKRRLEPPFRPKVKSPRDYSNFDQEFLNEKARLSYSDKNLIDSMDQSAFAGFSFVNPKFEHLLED

Consider `CCCCCCCCCCCCCC(=O)O[C@@H]1[C@@H](C)[C@@]2(O)[C@@H](C=C(CO)C[C@]3(O)C(=O)C(C)=C[C@@H]23)[C@@H]2C(C)(C)[C@]12OC(C)=O`, for which the result in the assay on HeLa [1] and in the assay on HeLa [2] was inactive.

On to `C=C[C@]1(C)CC[C@@](C)(C(C)C)c2cc3c4c(c[nH]c4c21)C[C@@H](CO)NC(=O)[C@H](C(C)C)N3C`, for which the inhibition result in assay [3] and in assay [4] was “inactive” each time. Besides, the result on Caspase-3 (Homo sapiens) was Active. The outcome in the assay with HeLa [5] and in the assay with HeLa [6] was inactive.

`COC(=O)C[C@H](NC(=O)[C@H](C)NC(=O)[C@@H](NC(=O)OCc1ccccc1)C(C)C)C(=O)CF` (Cbz-Val-Ala-Asp(OMe)-CH2F): the result in the assay with HeLa [7] and in the assay with HeLa [8] was inactive.

For `C=C[C@@]1(C)CC[C@](C)(C(C)C)c2cc3c4c(c[nH]c4c21)CC(=O)NC(=O)[C@H](C(C)C)N3C`, the inhibition result in [3] and in assay [4] was “Active” in each case. For the same compound, the inhibition entry on Caspase-3 (Homo sapiens) was “inactive”. Also, the Ki (usually a measure of affinity in units of concentration, obtained from inhibition or displacement) was 600 nM in assay [9]; 730 nM in assay [10]; 660 nM in assay [11]; 87 nM in assay [12]; 480 nM in assay [13]; 360 nM in assay [14]. Moreover, the outcome in the assay with HeLa [15], in the assay on HeLa [5], in the assay with HeLa [6] and in the assay on HeLa [16] was Active.
